We go through two molecules from ChEMBL document CHEMBL1123083, “Synthesis and antiherpetic activity of (S)-, (R)-, and (+/-)-9-[(2,3-dihydroxy-1-propoxy)methyl]guanine, linear isomers of 2'-nor-2'-deoxyguanosine” (J Med Chem, 1985).

As a reminder, the Inhibition is the change of the read-out against control, counted positive when it falls.

Series [1] concerns Human alphaherpesvirus 1. Nature of the series: Efficacy was evaluated against Oraficial HSV-1 infection in mice with lesions administered orally at a dose 50 mg/kg per day. In kind it is ADME, organism-based. Details: route oral. The following applies: mouse, in vivo, po. The gist of the method:
(§1)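 HSV-1 strain S inoculated in the orofacial area of mice as previously described. Half-daily doses given by gavage 8 h apart, starting 3 h after infection, for 7 days. On day 7 after infection, mice with lesions per group and average lesion score were recorded (95% confidence interval). Significance was judged against placebo-treated infected mice (p < 0.05).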

Series [2] concerns Human alphaherpesvirus 1. Nature of the series: Efficacy was evaluated against Oraficial HSV-1 infection in mice with lesions administered orally at a dose 3.1 mg/kg per day. In kind it is ADME, organism-based. Details: route oral. The following applies: mouse, in vivo, po. The gist of the method: as §1
The subject of series [3] is Human betaherpesvirus 5. In words: In vitro anti viral activity tested against HCMV(AD169) virus on MRC-5 cell monolayers; 20-25. The class given is functional. As to conditions: Human betaherpesvirus 5, MRC5; read-out: ED50 (the source's name). The gist of the method: (§2)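 MRC-5 monolayers were infected with HCMV AD169 for 1 h at 37 °C. Compound diluted in maintenance medium was then added and incubation continued for 7 days at 37 °C. Monolayers were stained and plaques counted. ED50 is the concentration reducing plaque number by 50%.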

Series [4] has as its system Human alphaherpesvirus 1. In words: Evaluated for DNA polymerase inhibition activity against herpes simplex virus-1 (HSV-1). The class given is functional. The gist of the method: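 Step II mixture supplied the phosphorylated test material. Step I: compound with HSV-1 thymidine kinase, 4 h, 37 °C. Step II: then HSV-1-infected HeLa crude extract plus GMP kinase, overnight, 30 °C. A 20 μL sample went to a 1 h, 37 °C DNA polymerase assay at pH 8 with activated salmon sperm DNA, 0.05 mM each dNTP ([³H]dTTP) and infected HeLa extract. (NH₄)₂SO₄ 0.1 M was present for the viral enzyme and omitted for the cellular polymerases. Read-out: TCA-precipitable radioactivity.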

The subject of series [5] is Human alphaherpesvirus 1. Nature of the series: Efficacy was evaluated against Systemic HSV-1 infection in mice at a daily dose of 3.1 mg/kg administered orally; Total mice tested 10. In kind it is ADME, organism-based. Further details: dose 3.1 mg/kg. The following applies: mouse, in vivo, po. The gist of the method:
(§3)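 Mixed-sex ICR/Ha mice (10–20 g) were infected intraperitoneally with 50–100 LD50 of HSV-1 Schooler. Oral dosing of 0.1 mL twice daily for 7 days began immediately after infection. Groups were of about 10 mice. Deaths were recorded daily for 15 days, giving survivors/total and mean survival time with 95% CI. Significance was judged against placebo-treated infected mice using transformed survival times.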

Series [6] concerns DNA polymerase (Homo sapiens). Nature of the series: Evaluated for DNA polymerase inhibition activity against HeLa cells.
The test system of series [7] is Human alphaherpesvirus 1. In words: Efficacy was evaluated against Systemic HSV-1 infection in mice at a daily dose of 3.1 mg/kg administered orally. Details: dose 3.1 mg/kg. As to conditions: mouse, in vivo, po. The class given is ADME, organism-based. The gist of the method:
as §3

Series [8] has as its system Human alphaherpesvirus 1. Nature of the series: Efficacy was evaluated against Systemic HSV-1 infection in mice at a daily dose of 50 mg/kg administered orally. As to conditions: mouse, in vivo, po. In kind it is ADME, organism-based. Further details: dose 50 mg/kg. The gist of the method:
as §3

In series [9] the test system is Human alphaherpesvirus 1. In words: In vitro anti viral activity tested against HSV-1(Schooler) virus on Rabbit kidney cell cultures; 1-3. The class given is functional. The following applies: Human alphaherpesvirus 1, kidney; read-out: ED50 (the source's name). The gist of the method:
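Confluent primary rabbit kidney monolayers were preincubated with serial drug dilutions in EMEM with 2% fetal calf serum and neomycin. They were then challenged with about 10 TCID50 of […] and incubated at 37 °C. Cytopathology was scored on day 5.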

Series [10] has as its system Human alphaherpesvirus 1. Nature of the series: Efficacy was evaluated against Oraficial HSV-1 infection in mice with lesions administered orally at dose 3.1 mg/kg per day; Total mice tested 10. The class given is ADME, organism-based. Details: route oral. As to conditions: mouse, in vivo, po. The gist of the method:
as §1

For series [11], the system named is Human alphaherpesvirus 1. Nature of the series: Efficacy was evaluated against Systemic HSV-1 infection in mice at a daily dose of 12.5 mg/kg administered orally. In kind it is ADME, organism-based. Details: dose 12.5 mg/kg. The following applies: mouse, in vivo, po. The gist of the method: as §3
Series [12] relates to Human alphaherpesvirus 1. Nature of the series: Efficacy was evaluated against Oraficial HSV-1 infection in mice with lesions administered orally at a dose 12.5 mg/kg per day. In kind it is ADME, organism-based. Further details: route oral. As to conditions: mouse, in vivo, po. The gist of the method:
as §1

Series [13] has as its system Human alphaherpesvirus 1. In words: Efficacy was evaluated against Oraficial HSV-1 infection in mice with lesions administered orally at a dose 50 mg/kg per day; Total mice tested 10. Details: route oral. The following applies: mouse, in vivo, po. The class given is organism-based. The gist of the method: as §1
In series [14] the test system is Human alphaherpesvirus 1. Nature of the series: Efficacy was evaluated against Oraficial HSV-1 infection in mice with lesions administered orally at a dose 12.5 mg/kg per day; Total mice tested 10. In kind it is organism-based. Details: route oral. The following applies: mouse, in vivo, po. The gist of the method:
as §1

The subject of series [15] is Human alphaherpesvirus 1. In words: Efficacy was evaluated against Systemic HSV-1 infection in mice at a daily dose of 12.5 mg/kg administered orally; Total mice tested 10. In kind it is ADME, organism-based. Further details: dose 12.5 mg/kg. The following applies: mouse, in vivo, po. The gist of the method: as §3
Series [16] relates to Human alphaherpesvirus 2. In words: In vitro anti viral activity tested against HSV-2(Curtis) virus on Rabbit kidney cell cultures; 1-3. In kind it is functional. As to conditions: Human alphaherpesvirus 2, kidney; read-out: ED50 (the source's name). The gist of the method:
(§4)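 Confluent primary rabbit kidney monolayers were preincubated with serial drug dilutions in EMEM with 2% fetal calf serum and neomycin. They were then challenged with about 10 TCID50 of HSV-1 Schooler or HSV-2 Curtis and incubated at 37 °C. Cytopathology was scored on day 5. ED50 is the concentration preventing cytopathology in half of the infected cultures.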

Series [17] relates to Human alphaherpesvirus 1. In words: Efficacy was evaluated against Systemic HSV-1 infection in mice at a daily dose of 50 mg/kg administered orally; Total mice tested 10. The class given is organism-based. Further details: dose 50 mg/kg. The following applies: mouse, in vivo, po. The gist of the method: as §3
Series [18] has as its system Human alphaherpesvirus 1. Nature of the series: Efficacy was evaluated against Systemic HSV-1 infection in mice at a daily dose of 3.1 mg/kg administered subcutaneously; Tested mice 10. The following applies: mouse, in vivo, sc. Further details: dose 3.1 mg/kg, route subcutaneous. The class given is ADME, organism-based. The gist of the method: (§5)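 ICR/Ha mice (10–20 g, mixed sex) were infected intraperitoneally with 50–100 LD50 of HSV-1 Schooler. Subcutaneous dosing of 0.1 mL twice daily for 4 days started immediately after infection. Groups were of about 10 mice. Survival was recorded daily for 15 days and reported as survivors/total and mean survival time (95% CI). Transformed survival times were compared with placebo-treated infected mice (p < 0.05).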

In series [19] the test system is Human alphaherpesvirus 1. In words: Efficacy was evaluated against Systemic HSV-1 infection in mice at a daily dose of 3.1 mg/kg administered subcutaneously. Further details: dose 3.1 mg/kg, route subcutaneous. The following applies: mouse, in vivo, sc. In kind it is ADME, organism-based. The gist of the method:
as §5

Series [20] relates to Human alphaherpesvirus 1. In words: Efficacy was evaluated against Systemic HSV-1 infection in mice at a daily dose of 12.5 mg/kg administered subcutaneously; Tested mice 10. In kind it is organism-based. Further details: dose 12.5 mg/kg, route subcutaneous. As to conditions: mouse, in vivo, sc. The gist of the method: as §5
The test system of series [21] is Human alphaherpesvirus 2. Nature of the series: In vitro anti viral activity tested against HSV-2(Curtis) virus on Rabbit kidney cell cultures; 3-6. In kind it is functional. As to conditions: Human alphaherpesvirus 2, kidney; read-out: ED50 (the source's name). The gist of the method:
as §4

The test system of another series is Mus musculus. Nature of the series: Efficacy was evaluated against Systemic HSV-1 infection in mice at a daily dose of 12.5 mg/kg administered subcutaneously. Further details: dose 12.5 mg/kg, route subcutaneous. The class given is ADME, organism-based. The following applies: in vivo, sc. The gist of the method: as §5
The subject of another series is Human alphaherpesvirus 3. In words: In vitro anti viral activity tested against VZV(KMcC) virus on MRC-5 cell monolayers; 1-2. In kind it is functional. As to conditions: Human alphaherpesvirus 3, MRC5; read-out: ED50 (the source's name).
The subject of series [22] is Human alphaherpesvirus 1. Nature of the series: Efficacy was evaluated against Systemic HSV-1 infection in mice at a daily dose of 0.8 mg/kg administered subcutaneously. In kind it is ADME, organism-based. Details: dose 0.8 mg/kg, route subcutaneous. The following applies: mouse, in vivo, sc. The gist of the method: as §5
Series [23] concerns Human betaherpesvirus 5. Nature of the series: In vitro anti viral activity tested against HCMV(AD169) virus on MRC-5 cell monolayers; 0.4-1.6. The class given is functional. The following applies: Human betaherpesvirus 5, MRC5; read-out: ED50 (the source's name). The gist of the method:
as §2

For series [24], the system named is Human alphaherpesvirus 1. In words: Efficacy was evaluated against Systemic HSV-1 infection in mice at a daily dose of 0.8 mg/kg administered subcutaneously; Tested mice 10. The class given is organism-based. Details: dose 0.8 mg/kg, route subcutaneous. As to conditions: mouse, in vivo, sc. The gist of the method: as §5

In brackets after ≈: the same amount, converted by molar mass.

On to `Nc1nc2c(ncn2COCCO)c(=O)[nH]1` [ACYCLOVIR], for which the results for the Average lesion score in the series on Human alphaherpesvirus 1 [1], in the series on Human alphaherpesvirus 1 [2] and in the series on Human alphaherpesvirus 1 [12] were 1.45, 3.75 and 2.95, respectively. The results for the EC50 with Human betaherpesvirus 5 [3], with Human alphaherpesvirus 1 [9] and with Human alphaherpesvirus 2 [16] were 20 µg/mL (≈ 88.8 µM), 1 µg/mL (≈ 4.44 µM) and 1 µg/mL (≈ 4.44 µM), respectively. The Inhibition with Human alphaherpesvirus 1 [4] was 85%; in [6], 34%. Further, the Survivors was determined as 0 with Human alphaherpesvirus 1 [5], 1 in the series on Human alphaherpesvirus 1 [15] and 2 in the series on Human alphaherpesvirus 1 [17]. The Average survival in the series on Human alphaherpesvirus 1 [7] was found to be 6.5 days; in the series on Human alphaherpesvirus 1 [8] it was 8.7 days; in the series on Human alphaherpesvirus 1 [11], 7.6 days. The Mice with lesions with Human alphaherpesvirus 1 [10] is given as 10; with Human alphaherpesvirus 1 [13], 6; in the series with Human alphaherpesvirus 1 [14] it was 8.
Consider `Nc1nc2c(ncn2COC(CO)CO)c(=O)[nH]1` [GANCICLOVIR], for which the Survivors amounted to 5 in the series on Human alphaherpesvirus 1 [18], 7 with Human alphaherpesvirus 1 [20] and 3 in the series with Human alphaherpesvirus 1 [24]. The values for the Inhibition (in the series on Human alphaherpesvirus 1 [4]; in series [6]) were 55% and 13%, respectively. Besides, the Average survival with Human alphaherpesvirus 1 [19] is 12.6 days; in the series on Mus musculus, 14.6 days; with Human alphaherpesvirus 1 [22] it was 9.8 days. Also, the EC50 in the series on Human alphaherpesvirus 2 [21] came to 3 µg/mL (≈ 11.8 µM); with Human alphaherpesvirus 3, 1 µg/mL (≈ 3.92 µM); in the series with Human alphaherpesvirus 1 [9] it was 1 µg/mL (≈ 3.92 µM); in the series on Human betaherpesvirus 5 [23] it was 0.4 µg/mL (≈ 1.57 µM).
